# Results reported in ChEMBL document CHEMBL5712095, “The UVSSA complex alleviates MYC-driven transcription stress” (J Cell Biol, 2021).
# Active and inactive are the calls of the source. No cut-off for these calls is given here.
# How the values were obtained:
# Assay type in all cases: cell-based
# MCF10 [1] = experiment: Inhibition of DNA replicative polymerase in human MCF10A cells with UVSSA knockdown assessed as increase in MYC ON/MYC OFF survival ratio at 50 ng/ml administered every 48 to 72 hrs over 26 days by FBCS assay; details: time 26.0 day
# How it was run: (§1)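 FBCS: 250,000 shUVSSA-4 or shCONTROL MCF10A-MYC-ER cells coplated with 250,000 shRNA-free cells. Given 1 µg/ml doxycycline, 200 nM 4OHT or ethanol vehicle, and aphidicolin (top dose 50 ng/ml) or vehicle every 48–72 h for 26 d. Fluorescent fraction measured by flow cytometry at each passage; MYC ON/MYC OFF ratio calculated; n = 3.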
# MCF10 [2] = experiment: Inhibition of DNA replicative polymerase in human MCF10A cells with UVSSA knockdown assessed as transiently alleviation of synthetic sickness phenotype at 50 ng/ml administered every 48 to 72 hrs over 26 days by FBCS assay; details: time 26.0 day; how it was run: as §1
# [3] = molecular target: Ubiquitin carboxyl-terminal hydrolase 7 (Homo sapiens) (UniProt Q93009); experiment: Inhibition of USP7 in human MCF10A-MYC-ER cells assessed as increase in sensitization of MYC expressing cells up to 4 uM by MTT assay relative to control; details: MCF10
# [4] = molecular target: Ubiquitin carboxyl-terminal hydrolase 7 (Homo sapiens) (UniProt Q93009); experiment: Inhibition of USP7 in human MCF10A-MYC-ER cells assessed as increase in sensitization of MYC expressing cells up to 4 uM by Clonogenic assays relative to control; details: MCF10
# How it was run: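 Clonogenic assay: MCF10A-MYC-ER cells plated at 500 per 100-mm dish with 200 nM 4OHT or vehicle. Next day, P5091 at 0–4 µM for 24 h, then medium with 4OHT or vehicle for 10 d at 37°C. Colonies methanol-fixed, crystal violet-stained and counted; percentage survival from colony number; unpaired t test, n = 4.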
# MCF10 [5] = experiment: Inhibition of RNA polymerase 2 in human MCF10A cells with UVSSA knockdown assessed as increase in MYC ON/MYC OFF survival ratio at 100 ng/ml administered every 48 to 72 hrs over 14 days by FBCS assay; details: time 14.0 day
# [6] = Toxicity in human MCF10A cells with UVSSA knockdown assessed as increase in MYC ON/MYC OFF survival ratio at 100 ng/ml administered every 48 to 72 hrs over 14 days by FBCS assay; details: mcf10, 336 h, time 14 day
# MCF10 [7] = experiment: Inhibition of RNA polymerase 2 in human MCF10A cells with UVSSA knockdown assessed as transiently alleviation of synthetic sickness phenotype at 100 ng/ml administered every 48 to 72 hrs over 14 days by FBCS assay; details: time 14.0 day
# DNA = experiment: Induction of DNA double strand breaks in human MCF10A cells assessed as significant accumulation of P-CHK1(S345) or P-RPA (S4/S8) by Western blot analysis; details: MCF10
# How it was run: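 Immunoblot of whole-cell lysates (RIPA buffer with protease/phosphatase inhibitors, sonicated, cleared at 4°C) from MCF10A-MYC-ER shRNA lines given 200 nM 4OHT or vehicle plus 1 µg/ml doxycycline every 3 d and harvested at day 9. β-Actin is the loading control and NCS-treated cells the DSB positive control. Signal detected by ECL on film.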
# Chain of Ubiquitin carboxyl-terminal hydrolase 7 (Homo sapiens) (Q93009 whole entry, looked up): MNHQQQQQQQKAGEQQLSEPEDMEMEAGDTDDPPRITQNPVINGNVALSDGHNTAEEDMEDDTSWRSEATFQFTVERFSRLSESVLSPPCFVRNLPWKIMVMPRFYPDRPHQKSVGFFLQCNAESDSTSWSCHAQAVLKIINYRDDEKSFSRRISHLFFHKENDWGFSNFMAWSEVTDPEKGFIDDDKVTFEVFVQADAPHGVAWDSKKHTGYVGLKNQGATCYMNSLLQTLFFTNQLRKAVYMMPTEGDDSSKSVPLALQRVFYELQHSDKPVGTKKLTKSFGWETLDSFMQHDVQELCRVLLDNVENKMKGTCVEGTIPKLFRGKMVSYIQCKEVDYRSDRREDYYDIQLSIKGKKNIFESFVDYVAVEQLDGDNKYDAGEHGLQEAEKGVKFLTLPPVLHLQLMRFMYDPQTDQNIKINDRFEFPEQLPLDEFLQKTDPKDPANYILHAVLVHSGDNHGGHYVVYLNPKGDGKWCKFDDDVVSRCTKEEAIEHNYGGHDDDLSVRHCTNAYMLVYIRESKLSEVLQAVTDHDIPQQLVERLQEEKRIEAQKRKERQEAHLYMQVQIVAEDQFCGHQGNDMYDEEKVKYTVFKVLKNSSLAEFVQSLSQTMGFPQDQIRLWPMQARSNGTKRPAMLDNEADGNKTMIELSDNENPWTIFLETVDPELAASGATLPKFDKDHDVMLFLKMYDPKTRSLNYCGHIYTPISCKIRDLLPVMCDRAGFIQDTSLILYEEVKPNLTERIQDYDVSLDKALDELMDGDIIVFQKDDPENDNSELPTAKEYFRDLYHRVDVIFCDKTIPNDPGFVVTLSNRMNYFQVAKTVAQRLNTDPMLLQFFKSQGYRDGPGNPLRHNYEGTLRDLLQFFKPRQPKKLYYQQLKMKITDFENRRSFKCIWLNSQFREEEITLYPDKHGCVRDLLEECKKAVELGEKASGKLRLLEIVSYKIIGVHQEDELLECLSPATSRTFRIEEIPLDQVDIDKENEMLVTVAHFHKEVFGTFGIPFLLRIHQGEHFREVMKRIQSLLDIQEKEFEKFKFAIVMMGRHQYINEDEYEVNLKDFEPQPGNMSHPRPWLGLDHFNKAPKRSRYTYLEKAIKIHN
smiles,measurement,setting,value
C[C@@]1(CO)[C@H](O)CC[C@@]2(C)[C@H]1CC[C@H]1C[C@@H]3C[C@@]12CC[C@]3(O)CO,inhibition,MCF10 [1],inactive
same,inhibition,MCF10 [2],inactive
CC(=O)c1cc([N+](=O)[O-])c(Sc2cccc(Cl)c2Cl)s1,fold change (FC),[3],3
same,inhibition,[4],Active
CC[C@H](C)[C@@H]1NC(=O)CNC(=O)[C@@H]2Cc3c([nH]c4cc(O)ccc34)[S@+]([O-])C[C@H](NC(=O)CNC1=O)C(=O)N[C@@H](CC(N)=O)C(=O)N1C[C@H](O)C[C@H]1C(=O)N[C@@H]([C@@H](C)[C@@H](O)CO)C(=O)N2,inhibition,MCF10 [5],Active
same,Activity,[6],Toxic
same,inhibition,MCF10 [7],Active
CN[C@H]1[C@@H](O[C@@H]2C3CC#C[C@H]4O[C@@]4(C4COC(=O)O4)C#CC3=C[C@H]2OC(=O)c2c(O)ccc3c(C)cc(OC)cc23)O[C@H](C)[C@H](O)[C@@H]1O (stereo partly drawn),Activity,DNA,Active
